This is an account of results in ChEMBL document CHEMBL1156107, “Synthesis of new alkylaminooxysterols with potent cell differentiating activities: identification of leads for the treatment of cancer and neurodegenerative diseases” (J Med Chem, 2009).

The structures appear in SMILES notation. Calls of active or inactive are those of the source. No cut-off for these calls is given here. Some results are limits rather than exact numbers.

Test [1] deals with SK-N-SH. The test is described as follows: Induction of neurite outgrowth in human SK-N-SH cells at 40 to 60 uM after 48 hrs by crystal violet staining. It is filed as functional, cell-based.
For test [2], the system named is SH-SY5Y. In words: Induction of neurite outgrowth in human SH-SY5Y cells at 40 to 60 uM after 48 hrs by crystal violet staining. In kind it is functional, cell-based.
In test [3] the test system is N2a. In words: Induction of neurite outgrowth in mouse Neuro2a cells at 40 to 60 uM after 48 hrs by crystal violet staining. In kind it is functional, cell-based.
The subject of test [4] is U-87MG ATCC. In words: Induction of neurite outgrowth in human U87 cells at 40 to 60 uM after 48 hrs by crystal violet staining. In kind it is functional, cell-based.
Test [5] has as its system P19. In words: Induction of neurite outgrowth in mouse P19 cells at 40 to 60 uM after 48 hrs by crystal violet staining. In kind it is functional, cell-based.
Test [6] deals with A549. The test is described as follows: Cytotoxicity against human A549 cells after 72 hrs by trypan blue exclusion assay. It is filed as functional, cell-based. The gist of the method:
(§1)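 Cells were exposed for 72 h to the test agent at increasing concentrations from 10 nM to 20 μM, at 37 °C in humidified 5% CO2. Cells were scraped and resuspended in 0.25% w/v trypan blue in PBS, and dead cells were counted under a light microscope in a Malassez chamber. IC50 is the concentration giving 50% cytotoxicity. Values are mean ± SE of three independent experiments, each run in duplicate.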

The subject of test [7] is P19. The test is described as follows: Cytotoxicity against mouse P19 cells after 72 hrs by trypan blue exclusion assay. In kind it is functional, cell-based. In a few lines:
as §1

Test [8] has as its system SK-N-SH. In words: Cytotoxicity against human SK-N-SH cells after 72 hrs by trypan blue exclusion assay. It is filed as functional, cell-based. The gist of the method:
as §1

Test [9] concerns SH-SY5Y. In words: Cytotoxicity against human SH-SY5Y cells after 72 hrs by trypan blue exclusion assay. It is filed as functional, cell-based. The gist of the method: as §1
Test [10] concerns N2a. In words: Cytotoxicity against mouse Neuro2a cells after 72 hrs by trypan blue exclusion assay. In kind it is functional, cell-based. In a few lines: as §1
The test system of test [11] is U-87MG ATCC. In words: Cytotoxicity against human U87 cells after 72 hrs by trypan blue exclusion assay. In kind it is functional, cell-based. The gist of the method: as §1
Test [12] deals with U-937. The test is described as follows: Cytotoxicity against human U937 cells after 72 hrs by trypan blue exclusion assay. It is filed as functional, cell-based. The gist of the method:
as §1

The subject of test [13] is NB-4. The test is described as follows: Cytotoxicity against human NB4 cells after 72 hrs by trypan blue exclusion assay. It is filed as functional, cell-based. The gist of the method:
as §1

In test [14] the test system is KG-1. The test is described as follows: Cytotoxicity against human KG1 cells after 72 hrs by trypan blue exclusion assay. It is filed as functional, cell-based. The gist of the method:
as §1

In test [15] the test system is HCT-8. The test is described as follows: Cytotoxicity against human HCT8 cells after 72 hrs by trypan blue exclusion assay. In kind it is functional, cell-based. The gist of the method:
as §1

The subject of test [16] is SW-620. The test is described as follows: Cytotoxicity against human SW620 cells after 72 hrs by trypan blue exclusion assay. It is filed as functional, cell-based. In a few lines: as §1
Test [17] relates to U-937. In words: Induction of dendrite out growth in IL-4/GMCSF-stimulated human U937 cells assessed as dendrite length at 100 nM after 48 hrs by light microscopy. In kind it is functional. The gist of the method: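 U937 cells at 1.1 × 10⁶ cells/mL were primed with 10 ng/mL PMA for 48 h in RPMI with 10% heat-inactivated serum. Adherent cells were then given 100 ng/mL IL-4 plus 100 ng/mL GM-CSF or 100 nM compound for 48 h. Dendrite length scored by light microscopy, from none to over 100 μm with a contact network.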

The test system of test [18] is U-937. The test is described as follows: Cytotoxicity against human U937 cells after 3 days by trypan blue exclusion assay. It is filed as functional, cell-based. The settings on record: Homo sapiens, U-937, 72 h; read-out: IC50. In a few lines:
(§2)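 U937 and P19 cells treated with compound. Cell death scored by trypan blue exclusion, with cells scraped, suspended in 0.25% w/v trypan blue in PBS and counted in a Malassez cell. IC50 is the concentration giving 50% cytotoxicity.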

Test [19] concerns P19. The test is described as follows: Induction of dendrite out growth in IL-4/GMCSF-stimulated mouse P19 cells assessed as dendrite length at 100 nM after 48 hrs by light microscopy. In kind it is functional.
In test [20] the test system is P19. The test is described as follows: Cytotoxicity against mouse P19 cells after 3 days by trypan blue exclusion assay. It is filed as functional, cell-based. The settings on record: Mus musculus, P19, 72 h; read-out: IC50. The gist of the method:
as §2

The test system of test [21] is MCF7. In words: Cytotoxicity against human MCF7 cells after 72 hrs by trypan blue exclusion assay. In kind it is functional, cell-based. The gist of the method: as §1
Test [22] has as its system TS/A. The test is described as follows: Cytotoxicity against mouse TSA cells after 72 hrs by trypan blue exclusion assay. It is filed as functional, cell-based. In a few lines: as §1
Test [23] deals with SK-MEL-28. In words: Cytotoxicity against human SK-MEL-28 cells after 72 hrs by trypan blue exclusion assay. In kind it is functional, cell-based. The gist of the method: as §1
The subject of test [24] is B16-F10. In words: Cytotoxicity against mouse B16F10 cells after 72 hrs by trypan blue exclusion assay. In kind it is functional, cell-based. In a few lines:
as §1

Turning to `CC/C=C\C/C=C\C/C=C\C/C=C\C/C=C\C/C=C\CCC(=O)O`, the result in [1], in test [2], in test [3], in [4] and in test [5] was Active.
With `CC(C)CCC[C@@H](C)[C@H]1CC[C@H]2[C@@H]3C[C@@H](n4cnc(CCN)c4)[C@@]4(O)C[C@@H](O)CC[C@]4(C)[C@H]3CC[C@]12C`, the outcome in test [6], in [7], in [8], in test [9], in [10] and in test [11] was inactive. The outcome in [12], in [13], in test [14], in test [15], in test [16] and in test [21] was inactive. Besides, the result in [22], in [23] and in [24] was inactive. Besides, the Activity in test [17] and in test [19] was under 5 um in each case. Further, the results for the concentration for half-maximal inhibition (IC50) in [18] and in test [20] were 7.7 µM and 8.9 µM, respectively.

As usually defined, the IC50 is the concentration that inhibits the measured activity by half.
